Results from ChEMBL document CHEMBL4196154, “Structure-Guided Design and Development of Potent and Selective Dual Bromodomain 4 (BRD4)/Polo-like Kinase 1 (PLK1) Inhibitors” (J Med Chem, 2018).
Activity calls are given as the source filed them. The calls are words filed in the database; no cut-off is given here.

What was measured:
[1] = biological target: T1, Bromodomain-containing protein 4 (Homo sapiens, UniProt O60885); assay: Inhibition of BRD4-BD1 (unknown origin) incubated for 1 hr by AlphaScreen biotin-JQ1 competition assay
[2] = biological target: T2, Serine/threonine-protein kinase PLK1 (Homo sapiens, UniProt P53350); assay: Inhibition of human recombinant PLK1 by Z-Lyte assay
T2 sequence (P53350 whole entry): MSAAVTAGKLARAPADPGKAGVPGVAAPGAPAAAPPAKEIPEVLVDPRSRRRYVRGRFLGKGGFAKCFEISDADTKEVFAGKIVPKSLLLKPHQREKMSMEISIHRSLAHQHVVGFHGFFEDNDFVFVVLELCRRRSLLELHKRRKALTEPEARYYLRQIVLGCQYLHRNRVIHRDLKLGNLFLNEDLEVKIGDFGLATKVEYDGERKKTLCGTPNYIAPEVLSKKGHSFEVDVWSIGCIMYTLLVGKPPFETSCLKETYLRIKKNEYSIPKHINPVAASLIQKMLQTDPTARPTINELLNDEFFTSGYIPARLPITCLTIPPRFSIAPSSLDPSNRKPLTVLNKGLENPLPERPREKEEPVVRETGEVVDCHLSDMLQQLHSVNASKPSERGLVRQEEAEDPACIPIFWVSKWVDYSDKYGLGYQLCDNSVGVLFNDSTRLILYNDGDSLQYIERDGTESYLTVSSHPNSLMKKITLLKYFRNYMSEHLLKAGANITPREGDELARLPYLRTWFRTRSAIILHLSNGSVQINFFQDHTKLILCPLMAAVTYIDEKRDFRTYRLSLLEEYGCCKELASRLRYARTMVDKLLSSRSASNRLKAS

[3] = biological target: Bromodomain testis-specific protein (Homo sapiens, UniProt Q58F21); assay: Inhibition of BRDT-BD1 (unknown origin) incubated for 1 hr by AlphaScreen biotin-JQ1 competition assay
Outline: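 BD protein at 40 nM, Ni-coated acceptor and streptavidin donor beads each 25 μg/mL. Buffer 50 mM HEPES, 150 mM NaCl, 0.1% BSA, 0.01% Tween20, pH 7.5. Compounds delivered in DMSO. Run under low light, read after 1 h at room temperature.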

[4] = biological target: T2, Serine/threonine-protein kinase PLK1; assay: Inhibition of human PLK1 expressed in mammalian expression system assessed as remaining enzyme activity at 1 uM
Outline: (§1)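 Single-concentration binding panel at 1 uM: BROMOscan (32 bromodomains) and KINOMEscan (468 kinases) competition-binding platforms. Reported as % of DMSO control.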

[5] = biological target: Serine/threonine-protein kinase PLK2 (Homo sapiens) (UniProt Q9NYY3); assay: Inhibition of human PLK2 expressed in mammalian expression system assessed as remaining enzyme activity at 1 uM; outline: as §1
Serine/threonine-protein kinase PLK2 (Homo sapiens), sequence (Q9NYY3 whole entry, looked up): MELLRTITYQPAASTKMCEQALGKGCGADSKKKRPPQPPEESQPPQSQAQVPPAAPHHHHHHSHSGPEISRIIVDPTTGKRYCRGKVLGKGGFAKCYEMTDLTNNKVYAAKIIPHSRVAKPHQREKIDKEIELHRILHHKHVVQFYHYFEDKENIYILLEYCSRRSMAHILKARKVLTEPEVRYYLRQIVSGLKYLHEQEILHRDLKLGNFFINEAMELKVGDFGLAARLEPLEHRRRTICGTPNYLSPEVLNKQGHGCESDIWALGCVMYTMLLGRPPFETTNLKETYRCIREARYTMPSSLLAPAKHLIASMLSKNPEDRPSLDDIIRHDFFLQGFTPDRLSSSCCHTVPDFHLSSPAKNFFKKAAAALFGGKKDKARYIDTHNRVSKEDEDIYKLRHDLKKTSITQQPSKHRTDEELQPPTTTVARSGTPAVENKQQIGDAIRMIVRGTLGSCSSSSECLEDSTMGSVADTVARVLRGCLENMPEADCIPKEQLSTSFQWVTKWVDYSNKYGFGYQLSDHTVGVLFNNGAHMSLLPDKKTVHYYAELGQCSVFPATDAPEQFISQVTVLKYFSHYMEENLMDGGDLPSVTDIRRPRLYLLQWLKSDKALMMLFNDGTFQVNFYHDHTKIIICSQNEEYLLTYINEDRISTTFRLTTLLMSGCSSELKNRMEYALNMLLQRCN

[6] = biological target: T1, Bromodomain-containing protein 4; assay: Inhibition of human BRD4-BD1 expressed in bacterial expression system assessed as remaining activity at 1 uM; outline: as §1
[7] = biological target: Serine/threonine-protein kinase PLK3 (Homo sapiens) (UniProt Q9H4B4); assay: Inhibition of human PLK3 expressed in mammalian expression system assessed as remaining enzyme activity at 1 uM; outline: as §1
Serine/threonine-protein kinase PLK3 (Homo sapiens), sequence (Q9H4B4 whole entry, looked up): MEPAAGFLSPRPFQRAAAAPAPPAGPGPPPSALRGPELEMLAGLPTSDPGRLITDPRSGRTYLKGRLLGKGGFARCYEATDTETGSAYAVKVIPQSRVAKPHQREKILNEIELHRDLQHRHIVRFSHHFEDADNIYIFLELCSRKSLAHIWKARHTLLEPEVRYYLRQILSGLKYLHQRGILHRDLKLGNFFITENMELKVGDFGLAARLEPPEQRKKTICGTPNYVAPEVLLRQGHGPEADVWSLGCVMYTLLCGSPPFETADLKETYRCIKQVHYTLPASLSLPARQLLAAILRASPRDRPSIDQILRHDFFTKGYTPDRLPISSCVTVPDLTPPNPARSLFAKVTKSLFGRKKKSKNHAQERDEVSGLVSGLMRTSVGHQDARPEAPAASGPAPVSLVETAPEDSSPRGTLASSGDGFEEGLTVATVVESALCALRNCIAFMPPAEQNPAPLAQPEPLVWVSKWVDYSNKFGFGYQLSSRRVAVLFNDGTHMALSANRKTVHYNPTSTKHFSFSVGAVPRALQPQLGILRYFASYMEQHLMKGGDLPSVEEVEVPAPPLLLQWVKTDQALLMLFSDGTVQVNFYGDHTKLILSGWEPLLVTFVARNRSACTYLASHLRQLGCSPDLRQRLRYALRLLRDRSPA

[8] = system: MOLM-13; assay: Induction of cell cycle arrest in human MOLM13 assessed as accumulation at G1/G2 phase at 1 uM incubated for 24 hrs by propidium iodide staining based flow cytometry; format: functional
Outline: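 MOLM13 cells exposed to 1 μM compound for 24 h, then harvested, stained with propidium iodide and PI fluorescence measured on a flow cytometer for cell-cycle distribution.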

[9] = species: Homo sapiens; assay: Selectivity index, ratio of IC50 for inhibition of BRD4-BD1 (unknown origin) to IC50 for human recombinant PLK1

IC50 [1] | IC50 [2] | IC50 [3] | Compound | further results
690 nM |  | 3540 nM | CN1CCC(NC(=O)c2ccc(Nc3ncc4c(n3)N(C3CCCC3)CC(=O)N4C)c(OC3CCCC3)c2)CC1 | 
41900 nM | 218 nM |  | COc1cc(C(=O)NC2CCN(C)CC2)ccc1Nc1ncc2c(n1)N(C(C)C)[C@H](CC(C)C)C(=O)N2C | 
107 nM | 160 nM | 378 nM | COc1cc(C(=O)NC2CCCCC2)ccc1Nc1ncc2c(n1)N(C1CCCC1)[C@H](C)C(=O)N2C | 
596 nM | 47 nM | 1950 nM | CCC[C@@H]1C(=O)N(C)c2cnc(Nc3ccc(C(=O)NC4CCN(C)CC4)cc3OC3CCCC3)nc2N1C1CCCC1 | 
59 nM | 127 nM | 245 nM | C[C@H]1C(=O)N(C)c2cnc(Nc3ccc(C(=O)NC4CCN(C)CC4)cc3OC3CCCC3)nc2N1C1CCCC1 | 
94 nM | 95 nM | 369 nM | COc1cc(C(=O)N2CCCCC2)ccc1Nc1ncc2c(n1)N(C1CCCC1)[C@H](C)C(=O)N2C | 
> 50000 nM | 322 nM | > 50000 nM | COc1cc(C(=O)NC2CCN(C)CC2)ccc1Nc1ncc2c(n1)N(C1CCOCC1)[C@H](CC(C)C)C(=O)N2C | 

Second part, the molecule before the results:

Compound | IC50 [1] | IC50 [2] | IC50 [3] | further results
COc1cc(C(=O)NC2CCN(C)CC2)ccc1Nc1ncc2c(n1)N(C1CCCC1)[C@@H](C)C(=O)N2C | 107 nM | 8.7 nM | 229 nM | 
COc1cc(C(=O)NC2CCN(C)CC2)ccc1Nc1ncc2c(n1)N(C1CCCC1)[C@H](C)C(=O)N2C | 84 nM | 1.1 nM | 342 nM | Activity [4]: 0.3 to 0.5%; Activity [5]: 0.3 to 0.5%; Activity [6]: 12%; Activity [7]: 0.3 to 0.5%
C[C@@H]1C(=O)N(C)c2cnc(Nc3ccc(C(=O)NC4CCN(C)CC4)cc3OC3CCCC3)nc2N1C1CCCC1 | 28 nM | 40 nM | 102 nM | Activity [8]: Active
COc1cc(C(=O)NCCN(C)C)ccc1Nc1ncc2c(n1)N(C1CCCC1)[C@H](C)C(=O)N2C | 104 nM | 21 nM | 392 nM | 
CC[C@@H]1C(=O)N(C)c2cnc(Nc3ccc(C(=O)NC4CCN(C)CC4)cc3OC)nc2N1C(C)C | 186 nM | 4 nM |  | 
COC(=O)c1ccc(Nc2ncc3c(n2)N(C2CCCC2)[C@H](C)C(=O)N3C)c(OC2CCCC2)c1 | 253 nM | 457 nM | 933 nM | 
COc1cc(C(=O)NC2CCN(C)CC2)ccc1Nc1ncc2c(n1)N(C(C)C)[C@H](C)C(=O)N2C | 421 nM | 25.2 nM | 978 nM | 
COc1cc(C(=O)NC2CCNCC2)ccc1Nc1ncc2c(n1)N(C1CCCC1)[C@H](C)C(=O)N2C | 109 nM | 9 nM | 560 nM | 
CCC[C@@H]1C(=O)N(C)c2cnc(Nc3ccc(C(=O)NC4CCN(C)CC4)cc3OC)nc2N1C1CCCC1 | 2580 nM | 9.9 nM | 8470 nM | Ratio IC50 [9]: > 250
CC[C@@H]1C(=O)Nc2cnc(Nc3ccc(C(=O)NC4CCN(C)CC4)cc3OC)nc2N1C1CCCCC1 | > 10000 nM | 37.2 nM |  | Ratio IC50 [9]: > 250
CC[C@@H]1C(=O)Nc2cnc(Nc3ccc(C(=O)NC4CCN(C)CC4)cc3OC)nc2N1C(C)C | > 10000 nM | 2620 nM |  | Ratio IC50 [9]: > 250
CC[C@@H]1C(=O)N(C)c2cnc(Nc3ccc(C(=O)NC4CCN(C)CC4)cc3OC)nc2N1C1CCCCC1 | 650 nM | 4 nM |  | 
COc1cc(C(=O)NC2CCN(C)CC2)ccc1Nc1ncc2c(n1)N(C1CCCC1)CC(=O)N2C | 6630 nM | 54.1 nM | 26000 nM | 
COc1cc(C(=O)NC2CCN(C)CC2)ccc1Nc1ncc2c(n1)N(C1CCCCC1)[C@H](C)C(=O)N2C | 310 nM | 8.6 nM | 750 nM | 
COc1cc(C(=O)NCCc2ccccc2)ccc1Nc1ncc2c(n1)N(C1CCCC1)[C@H](C)C(=O)N2C | 183 nM | 27 nM | 558 nM | 
